Assay: Toxicity liver stage against HepG2, at 10uM
Format: cell-based
Parameters: test concentration 10 uM, cell line HepG2-A16-CD81EGFP
Details: human, HepG2-A16-CD81EGFP cells; read-out: INHIBITION
In short: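 Uninfected HepG2-A16-CD81EGFP cells, 3 × 10^3 per well, 1536-well, plated on prespotted compound at 10 μM final, parasite-free screening media added to match infected plates; puromycin 10 μM positive, DMSO 0.5% negative; run in parallel with 48 h PbLuc assay at 37 °C, 5% CO2; viability by CellTiter-Glo luminescence, normalized to controls.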

Structure (SMILES) | cytotoxicity at 10 µM [%]
O=C(Cn1ccc2ccc(F)cc21)NC[C@@H]1CCCN2CCCC[C@H]12 | 14
O=S1(=O)CCC(S(=O)(=O)c2cccc(S(=O)(=O)N3CCOCC3)c2)C1 (stereo not given) | 3.42
CCN(CC)c1nc2ccsc2c(=O)n1CCC(=O)NC1CCCC1 | 7.19
O=C(NC1CC1)[C@H]1COC[C@H]2CN(c3ncc(F)cn3)C[C@H]21 | -0.664
CCn1cc2c(n1)C(COC)CN(Cc1ccoc1)C2 (stereo not given) | 7.89
O=C(c1ccco1)N1CCCC2(CCN(CCN3CCCC3)C2=O)C1 (stereo not given) | -4.73
CC(C)N1CCC2(CC1)NC(=O)c1cc(Br)ccc1-n1nnnc12 | 9.26
Cc1cccnc1C(Cc1ccsc1)NC(=O)Cn1cccnc1=O (stereo not given) | 3.08
CC(=O)N1CC2(CCCCN2Cc2ccc(Cl)cc2)Cc2ccccc21 (stereo not given) | 14.5
FC(F)Oc1ccccc1CNCc1cc(Br)c2c(c1)OCO2 | 10.7
Cc1ccc(C(=O)NCC(C)Cn2cccn2)c(=O)[nH]1 (stereo not given) | 3.14
Cc1csc(C(C)(C)NCCOc2ccc(CC#N)cc2)n1 | 1.74
Cc1nc(CN(C)S(=O)(=O)c2ccccc2Br)no1 | 6.2
COc1ccc2c(c1)NC(=O)C2OC(=O)Cc1ccccc1C (stereo not given) | 45.2
Cc1cc(NC(=O)C(C)NCCn2cccn2)no1 (stereo not given) | 10.6
CCc1nnc(C2Cc3ccccc3CN2Cc2cc(C)no2)o1 (stereo not given) | -7.4
Cc1noc(C)c1CNc1cccc(C(=O)N(C)c2ccccc2)c1 | 17.5
CCCC(NC(=O)c1cc(C)c(F)cc1F)c1nnn[nH]1 (stereo not given) | -2.59
CCN(CC1CN(Cc2cccc(C#N)c2)CCO1)c1cccnn1 (stereo not given) | 17
Cc1ncc(CN(C)C2CCCN(c3cccnn3)C2)s1 (stereo not given) | 0.709
O=C(CCc1ccsc1)NC1CCN(c2cccc(F)c2)CC1 | -3.89
Cn1cc(NC(=O)CCc2ccsc2)ccc1=O | -2.9

Structure (SMILES) | cytotoxicity at 10 µM [%]
Cc1nc(CCNC(Cc2ccncc2)C(F)(F)F)cs1 (stereo not given) | -1.48
CN1CCN(c2ccc(F)cc2C(N)=O)CC1 | 6.11
CCN(C)S(=O)(=O)N(CC)Cc1cccc(-c2ccncc2)c1 | -11.5
Cc1nnc(C(C)N(C)Cc2c(C)nn(-c3ccccc3C)c2C)o1 (stereo not given) | -1.07
CC(=O)N1CCC(C(=O)NC(C)c2cccc(OC(F)F)c2)CC1 (stereo not given) | -8.2
COc1ncc(Cl)c(NCc2ccc(C(=O)N(C)C)cc2)n1 | 9.95
Cn1c(=O)oc2cc(Nc3ncc(C#N)cc3Cl)ccc21 | 4.93
CN1CC(Nc2ccc(Br)cc2C#N)CCC1=O (stereo not given) | 8.25
CCc1ccc(C(=O)O)cc1S(=O)(=O)N(C)c1cccc(C)c1 | -8.2
Fc1ccc(NCc2ncc[nH]2)cc1Br | 3.76
N#Cc1cccc(OCC(=O)N(Cc2ccncc2)C2CC2)c1 | -44.2
OCc1cc2ccccc2nc1NCC1CC1 | -46.2
O=C(CN1CCOC(Cn2cccn2)C1)NC(C1CC1)C1CC1 (stereo not given) | -42.1
Cc1cnc(CCN(C)C(=O)c2cccc(C)c2O)s1 | -2.48
CCc1nnc2n1CCN(Cc1nc3c(F)cccc3[nH]1)C2 | -8.06
Cn1cc(C(=O)OCC(N)=O)c(-c2ccc(F)cc2F)n1 | -7.85
CC(=O)N1CCCN(C(=O)c2oc(Br)cc2C)CC1 | -13.6
COc1cc(N2CCC3(CC(=O)N(Cc4csc(C)n4)C3)C2)ncn1 (stereo not given) | -104
CN(C)S(=O)(=O)N1CCC2(COCc3cnc(-c4cccnc4)nc32)C1 (stereo not given) | -115
CN(C)C(=O)N1CCc2c(COCC3CC3)cncc2C1 | -68.2
CN(C)C(=O)CC1CC2(CCNCC2)c2cc(F)ccc21 (stereo not given) | 6.54
COCCn1c2c(ccc1=O)CC(NS(C)(=O)=O)CC2 (stereo not given) | 8.8

Structure (SMILES) | cytotoxicity at 10 µM [%]
COc1ccccc1Nc1nc2c(s1)C(=O)CN(C(=O)CC(C)C)C2 | 61.2
O=S(=O)(CCNCc1cc(O)c2cc(F)ccc2n1)N1CCCC1 | -39.5
CN(CC(=O)N1CC(C)(C)[C@@](C)(O)C1)Cc1ccncc1 | -49.4
O=C(NCC1CCCN(C(=O)NCCc2ccccc2)C1)c1ccco1 (stereo not given) | -4.66
CC(C)N1CCOC(CC(=O)N2CCCN(Cc3ccncc3)CC2)C1 (stereo not given) | -7.49
CSc1ccc(CN(C(=O)c2cc(=O)[nH]c(=O)[nH]2)C2CC2)cc1 | -44.8
Cc1cccc(CN2CCN(c3ncnc4[nH]ccc34)CC2CCO)n1 (stereo not given) | 10.8
Cc1ccccc1-n1ncc(C(C)N)c1C (stereo not given) | -8.23
CN(C(=O)CC1=CCCCC1)C1CCCN(CCc2ccccc2)C1 (stereo not given) | 7.23
CCN(Cc1noc(C)n1)C(=O)CCn1c(C)cc2ccccc21 | -3.97
Cc1ncsc1CCC(=O)N1CCn2cccc2C1c1cccnc1 (stereo not given) | -9.57
CNc1nc(C(=O)N2CCCC(CO)(CCCOC)C2)cs1 (stereo not given) | 7.43
CC(C)N1CCCC(C(=O)N2CCN(c3nsc4ccccc34)CC2)C1 (stereo not given) | 2.81
COCCN1CCC(C(=O)N(C)CCOc2ccc(C)cc2Cl)C1 (stereo not given) | 13.4
O=C1CCCN1CCC1CCCCN1C(=O)c1ccc(SCCO)cc1 (stereo not given) | -43
CCN(Cc1noc(CC(C)C)n1)Cc1ccccc1C(=O)O | -51.6
CC(C)N1CCC(CC(=O)N2CCN(Cc3nccn3C)CC2)CC1 | -3.91
CC(C)c1cc(NCc2csc(C(C)C)n2)nc(N)n1 | 19.8
CN(Cc1ccco1)c1ccc(C(=O)NCCCc2ccccn2)cn1 | -55.8
CCCn1ncc(C(=O)NC2CCN(C3CCOCC3)CC2)c1C | 5.66
CC(=O)NC1CCN(c2nc(N(C)C)nc3c2CCN(C(C)=O)C3)CC1 | 0.541
CN(Cc1ccncn1)c1nccc(CCC(F)(F)F)n1 | 11.2

Structure (SMILES) | cytotoxicity at 10 µM [%]
CCN(C)C[C@@H]1CN(S(=O)(=O)c2ccc(C#N)cc2)C[C@@H]1CO | 13.5
CC(C)N(C)C(=O)CN1C(=O)OC[C@@H]1c1ccccc1 | -47.7
CCn1cnc(NC(=O)N2CCC(c3ccc(Cl)cc3)C2)n1 (stereo not given) | 0.0451
CCn1nc(C)cc1S(=O)(=O)N1CCC2(CCCN(C(C)C)C2=O)C1 (stereo not given) | -16.3
CCC(C)N(Cc1cccnc1)Cc1cc2c(cc1Cl)OCO2 (stereo not given) | 6.16
COCCCN1CCN([C@@H]2c3ccccc3C3(CCNCC3)[C@H]2O)CC1 | -4.86
CCCc1nc(N(C)Cc2cnc(NC)nc2)c2cnn(C)c2n1 | 3.42
Cc1cc(C)n2ncc(CN3CCC(n4cc(CCO)nn4)CC3)c2n1 | 6.59
Cc1cc(C(F)(F)F)nc(CNC(=O)CCn2cccn2)n1 | 1.7
CCNc1ncc(CN2C[C@@H](C(=O)O)[C@H](C3CC3)C2)cn1 | -46.1
CN1CC(c2n[nH]c(=O)n2-c2cccc(Cl)c2)CC1=O (stereo not given) | 3.24
CS(=O)(=O)N1CCN(c2ccnc(N3CCCCC3)n2)CC1 | -0.359
O=C1CC[C@H]2CN(C3CCOCC3)CC[C@H]2N1CCC1=CCCCC1 | -4.76
O=C(CC1=CCCCC1)N1CCC(Cn2cc(CCO)nn2)CC1 | 3.88
O=c1cc(CN2CCCC(CCc3c(F)cccc3F)C2)[nH]c(=O)[nH]1 (stereo not given) | -3.88
CC(C)(O)C1CCN(C(=O)Nc2nc(-c3ccccc3)ns2)CC1 | 5.68
OCCN1CCN(Cc2coc(-c3ccccc3)n2)CC1 | -5.03
CCc1ccsc1C(=O)N1CCCN(Cc2cnn(CC)c2)CC1 | 0.501
Cc1ccc(OCC(O)CN2CCc3c(ncn3C3CC3)C2)cc1 (stereo not given) | 0.2
Cc1ccc(-c2nc(CN3CCOC(CN(C)C)C3)co2)cc1 (stereo not given) | -4.23
Cc1nnc2n1CCN(CCOc1ccccc1C#N)C2 | -4.53
Cc1cn2nc(N3CCN(Cc4c(C)noc4C)CC3)sc2n1 | -8.81

Structure (SMILES) | cytotoxicity at 10 µM [%]
COCc1nc(C(=O)N2CCCC(n3ccnc3)C2)cs1 (stereo not given) | -2.12
Cc1noc(C)c1CN1CCN(C(C)c2nc(C3CC3)no2)CC1 (stereo not given) | -16.5
CCn1cc(NC(=O)CN2CCC(Oc3ccc(F)cc3)CC2)c(C)n1 | 9.25
Cc1ccc(CN2CCc3c(nnn3C)C2COCc2ccccc2)s1 (stereo not given) | -110
Cn1cc(N2CC[C@@H]3CN(Cc4ccncc4)C[C@H]3C2=O)cn1 | -103
Cc1ccc(N2CCC3(CC2)CCN(C2CCOCC2)CC3)nn1 | 5.5
CC(C)N1CCC2(CC1)CC(CC(N)=O)c1ccc(F)cc12 (stereo not given) | 12.8
O=C(c1cscn1)N1CCc2c(COCC3CC3)cncc2C1 | -105
Cc1ncsc1CN1CCn2c(COc3cccnc3)cnc2C1C (stereo not given) | 9.16
Cc1ccc(CN2CC[C@@H]3OCCN(Cc4ccncc4)[C@H]3CC2)s1 | 6.84
c1cc(CN2C[C@@H]3OCCN(CC4CC4)[C@@H]3C2)n[nH]1 | -109
CS(=O)(=O)N1CCC2(CC1)CC(NCC1CC1)c1ccccc12 (stereo not given) | -111
CN(Cc1ccncc1)C1CC2(CCN(c3ncccn3)CC2)C1 | 13.1
COc1ccc(C[C@H]2CN(Cc3ccoc3)CC[C@@H]2OC)cc1 | 2.51
O=C(c1cccc(F)c1)N1CC[C@H]2[C@H]1CCN2CC1CCOCC1 | -75.4
CN1CCO[C@@H]2CN(C(=O)c3ccc4ncccc4c3)CC[C@@H]2C1 | -112
Cc1ccc(Nc2nccc(C3CCN(C(=O)CN)C3)n2)nc1 (stereo not given) | -18.5
CN1CC2(CCN(S(=O)(=O)C3CC3)CC2)c2ccccc21 | -4.35
CCN1C[C@H]2[C@@H](C1)N(S(=O)(=O)c1cccnc1)CC[C@H]2OC | -1.78
Cn1cnc2c1C(COCC1CC1)CN(C(=O)c1cscn1)C2 (stereo not given) | 0.922
NC1CC(C(F)(F)F)=NC=C1c1ccc(Cl)cc1 (stereo not given) | 50.2
O=C(c1cccc(CNCC=Cc2ccccc2)c1)N1CCCC1 | 9.46

From ChEMBL document CHEMBL4513216, “Probing the Open Global Health Chemical Diversity Library for Multistage-Active Starting Points for Next-Generation Antimalarials” (ACS Infect Dis, 2020)
